Where two headings read alike, the source gives them in different places.
Experiments:
Type in all cases: biochemical
human PDE5 = human PDE5 (Homo sapiens, UniProt O76074); experiment: PDE5 inhibition, IMAP fluorescence polarization phosphodiesterase assay; conditions: for inhibition at 50 µM: read-out: % cGMP inhibition (50 μM)
PDE3B = PDE3B (Homo sapiens, UniProt Q13370); experiment: PDE3B inhibition
Method in brief: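 Reaction started with a substrate solution of 50 nM TAMRA-cGMP and/or Fl-cAMP. Run 60 min at room temperature, stopped with IMAP binding solution. Hydrolysis read as fluorescence polarization (TAMRA 530–590 nm).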

PDE4B = PDE4B (Homo sapiens, UniProt Q07343); experiment: PDE4B inhibition
PDE11A = PDE11A (Homo sapiens, UniProt Q9HCR9); experiment: PDE11A inhibition
[1] = read-out: IC50 PDE3B cGMP, cGMP as substrate

Chain of PDE3B (Q13370 592-1112 limits assumed): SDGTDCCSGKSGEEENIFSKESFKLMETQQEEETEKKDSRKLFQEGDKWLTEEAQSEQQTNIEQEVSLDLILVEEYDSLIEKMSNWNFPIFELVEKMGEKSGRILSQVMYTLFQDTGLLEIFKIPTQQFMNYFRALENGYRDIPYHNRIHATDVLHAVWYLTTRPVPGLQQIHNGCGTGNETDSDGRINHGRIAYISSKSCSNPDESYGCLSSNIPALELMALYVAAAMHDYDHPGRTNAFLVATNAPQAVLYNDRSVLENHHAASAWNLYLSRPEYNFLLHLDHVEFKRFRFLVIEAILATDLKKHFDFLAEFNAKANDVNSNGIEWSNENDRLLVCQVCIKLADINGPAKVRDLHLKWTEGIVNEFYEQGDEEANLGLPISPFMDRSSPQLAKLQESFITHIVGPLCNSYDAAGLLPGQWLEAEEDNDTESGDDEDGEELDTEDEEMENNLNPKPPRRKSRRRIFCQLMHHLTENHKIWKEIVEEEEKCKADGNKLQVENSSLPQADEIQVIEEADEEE
Chain of PDE11A (Q9HCR9 whole entry): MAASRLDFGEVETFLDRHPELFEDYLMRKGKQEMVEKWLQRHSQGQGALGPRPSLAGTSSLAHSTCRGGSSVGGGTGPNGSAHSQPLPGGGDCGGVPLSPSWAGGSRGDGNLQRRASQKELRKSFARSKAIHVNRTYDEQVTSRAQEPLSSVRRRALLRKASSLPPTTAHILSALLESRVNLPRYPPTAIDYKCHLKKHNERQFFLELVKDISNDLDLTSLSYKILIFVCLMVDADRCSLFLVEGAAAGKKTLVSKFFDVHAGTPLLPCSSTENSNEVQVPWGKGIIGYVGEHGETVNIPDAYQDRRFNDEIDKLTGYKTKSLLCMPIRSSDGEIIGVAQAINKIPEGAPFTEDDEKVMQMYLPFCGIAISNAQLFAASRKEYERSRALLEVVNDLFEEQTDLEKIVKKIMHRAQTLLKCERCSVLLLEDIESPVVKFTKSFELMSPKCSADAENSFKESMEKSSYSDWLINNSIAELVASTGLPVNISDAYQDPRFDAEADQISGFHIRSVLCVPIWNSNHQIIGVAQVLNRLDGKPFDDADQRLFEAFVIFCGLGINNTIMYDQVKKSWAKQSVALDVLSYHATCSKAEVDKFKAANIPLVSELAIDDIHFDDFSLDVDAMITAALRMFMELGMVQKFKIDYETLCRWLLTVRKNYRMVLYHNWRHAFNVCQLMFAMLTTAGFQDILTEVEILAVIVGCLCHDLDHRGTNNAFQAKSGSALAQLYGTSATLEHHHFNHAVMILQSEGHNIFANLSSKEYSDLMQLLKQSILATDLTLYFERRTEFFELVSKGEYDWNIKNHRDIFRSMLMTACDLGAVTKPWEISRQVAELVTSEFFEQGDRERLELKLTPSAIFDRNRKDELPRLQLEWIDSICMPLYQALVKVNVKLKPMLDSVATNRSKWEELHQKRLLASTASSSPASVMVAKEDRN
Chain of PDE4B (Q07343 whole entry): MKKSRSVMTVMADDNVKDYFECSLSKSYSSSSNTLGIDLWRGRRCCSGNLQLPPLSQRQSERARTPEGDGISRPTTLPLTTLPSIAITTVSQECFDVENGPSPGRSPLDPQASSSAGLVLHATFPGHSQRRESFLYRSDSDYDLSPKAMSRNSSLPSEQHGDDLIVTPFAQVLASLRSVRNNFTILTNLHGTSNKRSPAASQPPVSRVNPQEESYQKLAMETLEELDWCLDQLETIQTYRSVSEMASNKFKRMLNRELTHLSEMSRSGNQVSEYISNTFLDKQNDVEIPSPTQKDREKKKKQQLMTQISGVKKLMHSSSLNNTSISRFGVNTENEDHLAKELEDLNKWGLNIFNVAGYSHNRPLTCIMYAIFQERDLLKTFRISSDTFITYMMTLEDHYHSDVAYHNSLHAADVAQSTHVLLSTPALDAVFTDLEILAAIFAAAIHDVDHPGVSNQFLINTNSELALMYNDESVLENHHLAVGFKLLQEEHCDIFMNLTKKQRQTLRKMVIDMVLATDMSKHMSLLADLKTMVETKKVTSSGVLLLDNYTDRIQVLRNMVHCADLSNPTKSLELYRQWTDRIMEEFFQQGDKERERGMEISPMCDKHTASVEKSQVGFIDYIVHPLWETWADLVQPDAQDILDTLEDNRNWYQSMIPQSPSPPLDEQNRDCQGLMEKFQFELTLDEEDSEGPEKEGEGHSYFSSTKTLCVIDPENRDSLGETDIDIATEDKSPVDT

CC(C)(C)N1C(=O)[C@H]2Cc3c([nH]c4ccccc34)[C@@H](c3ccc(Cl)cc3)N2C1=O [IX, (5R,11aR)-2-tert-Butyl-5-(4-chlorophenyl)-5,6,11,11a-tetrahydro-1H-imidazo[1’,5’:1,6]pyrido[3,4-b]indole-1,3(2H)-dione]
IC50 (human PDE5): 0.6 µM | inhibition at 50 µM (human PDE5): 100%

O=C1[C@@H]2Cc3c([nH]c4ccccc34)[C@H](c3ccc(Cl)cc3)N2C(=O)N1c1ccc(Cl)cc1 [XV, (5S,11aS)-2,5-Bis(4-chlorophenyl)-5,6,11,11a-tetrahydro-1H-imidazo[1’,5’:1,6]pyrido[3,4-b]indole-1,3(2H)-dione]
inhibition at 50 µM (human PDE5): 33%

CN1CC(=O)N2[C@H](c3ccc4c(c3)OCO4)c3[nH]c4ccccc4c3C[C@@H]2C1=O [Tadalafil, reference compound]
IC50 (PDE3B): > 50 µM | IC50 (PDE3B; [1]): > 50 µM

O=C1[C@@H]2Cc3c([nH]c4ccccc34)[C@@H](c3ccc(Cl)cc3)N2C(=O)N1c1ccc(Cl)cc1 [XVI, (5R,11aS)-2,5-Bis(4-chlorophenyl)-5,6,11,11a-tetrahydro-1H-imidazo[1’,5’:1,6]pyrido[3,4-b]indole-1,3(2H)-dione]
IC50 (human PDE5): 1.09 µM | inhibition at 50 µM (human PDE5): 84%

O=C1[C@H]2Cc3c([nH]c4ccccc34)[C@H](c3ccc(Cl)cc3)N2C(=O)N1c1ccc(Cl)cc1 [XIV, (5S,11aR)-2,5-Bis(4-chlorophenyl)-5,6,11,11a-tetrahydro-1H-imidazo[1’,5’:1,6]pyrido[3,4-b]indole-1,3(2H)-dione]
inhibition at 50 µM (human PDE5): 29%

CCN1C(=O)[C@@H]2Cc3c([nH]c4ccccc34)[C@@H](c3ccc(Cl)cc3)N2C1=O [VIII, (5R,11aS)-2-Ethyl-5-(4-chlorophenyl)-5,6,11,11a-tetrahydro-1H-imidazo[1’,5’:1,6]pyrido[3,4-b]indole-1,3(2H)-dione]
inhibition at 50 µM (human PDE5): 102%

CC(C)(C)N1CC(=O)N2[C@@H](c3ccc(Cl)cc3)c3[nH]c4ccccc4c3C[C@H]2C1=O [XXVII, (6S,12aS)-2-tert-Butyl-6-(4-chlorophenyl)-2,3,6,7,12,12a-hexahydropyrazino[1’,2’:1,6]pyrido[3,4-b]indole-1,4-dione]
inhibition at 50 µM (human PDE5): 42%

COC(=O)[C@H]1Cc2c([nH]c3ccccc23)[C@H](c2ccc(Cl)cc2)N1C(=O)CCl [XVIII, Methyl (1S,3R)-1-(4-chlorophenyl)-2-(chloroacetyl)-2,3,4,9-tetrahydro-1H-β-carboline-3-carboxylate]
inhibition at 50 µM (human PDE5): 6%

COC(=O)[C@H]1Cc2c([nH]c3ccccc23)[C@@H](c2ccc(Cl)cc2)N1 [I, Methyl (1R,3R)-1-(4 chlorophenyl)-2,3,4,9-tetrahydro-1H-β-carboline-3-carboxylate]
inhibition at 50 µM (human PDE5): 35%

CC(C)(C)N1C(=O)[C@@H]2Cc3c([nH]c4ccccc34)[C@@H](c3ccc(Cl)cc3)N2C1=O [XII, (5R,11aS)-2-tert-Butyl-5-(4-chlorophenyl)-5,6,11,11a-tetrahydro-1H-imidazo[1’,5’:1,6]pyrido[3,4-b]indole-1,3(2H)-dione]
IC50 (human PDE5): > 10 µM | inhibition at 50 µM (human PDE5): 83%

CC(C)(C)N1CC(=O)N2[C@H](c3ccc(Cl)cc3)c3[nH]c4ccccc4c3C[C@H]2C1=O [XXVIII, (6R,12aS)-2-tert-Butyl-6-(4-chlorophenyl)-2,3,6,7,12,12a-hexahydropyrazino[1’,2’:1,6]pyrido[3,4-b]indole-1,4-dione]
inhibition at 50 µM (human PDE5): 55%

CC(C)(C)N1C(=O)[C@@H]2Cc3c([nH]c4ccccc34)[C@H](c3ccc(Cl)cc3)N2C1=O [XI, (5S,11aS)-2-tert-Butyl-5-(4-chlorophenyl)-5,6,11,11a-tetrahydro-1H-imidazo[1’,5’:1,6]pyrido[3,4-b]indole-1,3(2H)-dione]
inhibition at 50 µM (human PDE5): 20%

CCN1C(=O)[C@H]2Cc3c([nH]c4ccccc34)[C@@H](c3ccc(Cl)cc3)N2C1=O [V, (5R,11aR)-2-Ethyl-5-(4-chlorophenyl)-5,6,11,11a-tetrahydro-1H-imidazo[1’,5’:1,6]pyrido[3,4-b]indole-1,3(2H)-dione]
IC50 (human PDE5): 1.1 µM | inhibition at 50 µM (human PDE5): 85%

CCN1CC(=O)N2[C@H](c3ccc(Cl)cc3)c3[nH]c4ccccc4c3C[C@@H]2C1=O [XXI, (6R,12aR)-2-Ethyl-6-(4-chlorophenyl)-2,3,6,7,12,12a-hexahydropyrazino[1’,2’:1,6]pyrido[3,4-b]indole-1,4-dione]
potency compared with tadalafil (human PDE5; PDE5 IC50 relative to tadalafil): two-fold | inhibition at 50 µM (human PDE5): 102% | IC50 (human PDE5; read-out: IC50 PDE5A, Table 5 PDE panel): 0.003 µM | IC50 (PDE4B): > 50 µM | IC50 (PDE11A; IC50 PDE11A cAMP, cAMP as substrate): 0.706 µM | IC50 (PDE11A; IC50 PDE11A cGMP, cGMP as substrate): 0.157 µM | Selectivity index IC50 (PDE11/PDE5) cGMP/cGMP (PDE11A; PDE11A with cGMP versus PDE5 with cGMP): 52.3 | IC50 (PDE3B): > 50 µM | IC50 (PDE3B; [1]): > 50 µM

COC(=O)[C@@H]1Cc2c([nH]c3ccccc23)[C@@H](c2ccc(Cl)cc2)N1 [IV, Methyl (1R,3S)-1-(4-chlorophenyl)-2,3,4,9-tetrahydro-1H-β-carboline-3-carboxylate]
inhibition at 50 µM (human PDE5): 48%

O=C1[C@H]2Cc3c([nH]c4ccccc34)[C@@H](c3ccc(Cl)cc3)N2C(=O)N1c1ccc(Cl)cc1 [XIII, (5R,11aR)-2,5-Bis(4-chlorophenyl)-5,6,11,11a-tetrahydro-1H-imidazo[1’,5’:1,6]pyrido[3,4-b]indole-1,3(2H)-dione]
inhibition at 50 µM (human PDE5): 22%

CC(C)(C)N1CC(=O)N2[C@@H](c3ccc(Cl)cc3)c3[nH]c4ccccc4c3C[C@@H]2C1=O [XXVI, (6S,12aR)-2-tert-Butyl-6-(4-chlorophenyl)-2,3,6,7,12,12a-hexahydropyrazino[1’,2’:1,6]pyrido[3,4-b]indole-1,4-dione]
inhibition at 50 µM (human PDE5): 10%

COC(=O)[C@H]1Cc2c([nH]c3ccccc23)[C@@H](c2ccc(Cl)cc2)N1C(=O)CCl [XVII, Methyl (1R,3R)-1-(4-chlorophenyl)-2-(chloroacetyl)-2,3,4,9-tetrahydro-1H-β-carboline-3-carboxylate]
inhibition at 50 µM (human PDE5): 25%

CCN1CC(=O)N2[C@@H](c3ccc(Cl)cc3)c3[nH]c4ccccc4c3C[C@H]2C1=O [XXIII, (6S,12aS)-2-Ethyl-6-(4-chlorophenyl)-2,3,6,7,12,12a-hexahydropyrazino[1’,2’:1,6]pyrido[3,4-b]indole-1,4-dione]
inhibition at 50 µM (human PDE5): 45%

CCN1C(=O)[C@H]2Cc3c([nH]c4ccccc34)[C@H](c3ccc(Cl)cc3)N2C1=O [VI, (5S,11aR)-2-Ethyl-5-(4-chlorophenyl)-5,6,11,11a-tetrahydro-1H-imidazo[1’,5’:1,6]pyrido[3,4-b]indole-1,3(2H)-dione]
inhibition at 50 µM (human PDE5): 47%

CCN1CC(=O)N2[C@@H](c3ccc(Cl)cc3)c3[nH]c4ccccc4c3C[C@@H]2C1=O [XXII, (6S,12aR)-2-Ethyl-6-(4-chlorophenyl)-2,3,6,7,12,12a-hexahydropyrazino[1’,2’:1,6]pyrido[3,4-b]indole-1,4-dione]
IC50 (human PDE5): 1.72 µM | inhibition at 50 µM (human PDE5): 80%

CC(C)(C)N1C(=O)[C@H]2Cc3c([nH]c4ccccc34)[C@H](c3ccc(Cl)cc3)N2C1=O [X, (5S,11aR)-2-tert-Butyl-5-(4-chlorophenyl)-5,6,11,11a-tetrahydro-1H-imidazo[1’,5’:1,6]pyrido[3,4-b]indole-1,3(2H)-dione]
inhibition at 50 µM (human PDE5): 54%

CC(C)(C)N1CC(=O)N2[C@H](c3ccc(Cl)cc3)c3[nH]c4ccccc4c3C[C@@H]2C1=O [XXV, (6R,12aR)-2-tert-Butyl-6-(4-chlorophenyl)-2,3,6,7,12,12a-hexahydropyrazino[1’,2’:1,6]pyrido[3,4-b]indole-1,4-dione]
inhibition at 50 µM (human PDE5): 55%

COC(=O)[C@@H]1Cc2c([nH]c3ccccc23)[C@H](c2ccc(Cl)cc2)N1 [III, Methyl (1S,3S)-1-(4-chlorophenyl)-2,3,4,9-tetrahydro-1H-β-carboline-3-carboxylate]
inhibition at 50 µM (human PDE5): 9%

COC(=O)[C@@H]1Cc2c([nH]c3ccccc23)[C@H](c2ccc(Cl)cc2)N1C(=O)CCl [XIX, Methyl (1S, 3S)-1-(4-chlorophenyl)-2-(chloroacetyl)-2,3,4,9-tetrahydro-1H-b-carboline-3-carboxylate]
% cGMP inhibition (50 μM) (human PDE5; PDE5, compound at 50 μM, triplicate, TAMRA-cGMP substrate): 6%

CCN1CC(=O)N2[C@H](c3ccc(Cl)cc3)c3[nH]c4ccccc4c3C[C@H]2C1=O [XXIV, (6R,12aS)-2-Ethyl-6-(4-chlorophenyl)-2,3,6,7,12,12a-hexahydropyrazino[1’,2’:1,6]pyrido[3,4-b]indole-1,4-dione]
IC50 (human PDE5): 1.2 µM | inhibition at 50 µM (human PDE5): 87%

CCN1C(=O)[C@@H]2Cc3c([nH]c4ccccc34)[C@H](c3ccc(Cl)cc3)N2C1=O [VII, (5S,11aS)-2-Ethyl-5-(4-chlorophenyl)-5,6,11,11a-tetrahydro-1H-imidazo[1’,5’:1,6]pyrido[3,4-b]indole-1,3(2H)-dione]
inhibition at 50 µM (human PDE5): 30%

COC(=O)[C@H]1Cc2c([nH]c3ccccc23)[C@H](c2ccc(Cl)cc2)N1 [II, Methyl (1S,3R)-1-(4-chlorophenyl)-2,3,4,9-tetrahydro-1H-β-carboline-3-carboxylate]
inhibition at 50 µM (human PDE5): 4%

COC(=O)[C@@H]1Cc2c([nH]c3ccccc23)[C@@H](c2ccc(Cl)cc2)N1C(=O)CCl [XX, Methyl (1R,3S)-1-(4-chlorophenyl)-2-(chloroacetyl)-2,3,4,9-tetrahydro-1H-β-carboline-3-carboxylate]
inhibition at 50 µM (human PDE5): 78%

Reference: article PMC4980839 (Archiv der Pharmazie, 2010)
